Only some compounds are listed: those with a hit (about 2.8% of all), similar ones and a draw of the others.
ASAP1 GAP inh – inhibitors of human ASAP1 ArfGAP activity. Q9ULH1. ASAP1-stimulated ARF1 GTP hydrolysis, GDP FP detection. inhibition, % at 16.5 µM. 360,000 compounds, 0.19% hits; in the data active means inhibition above about 25%;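 further: 0% = vehicle with enzyme and substrate and 100% = no enzyme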
PAFAH2 inh – PAFAH2 (human) inhibition. Q99487. AID 492956. inhibition, % at 3.39 µM. recombinant PAFAH2, FP-rhodamine activity probe, fluorescence polarization. 340,000 compounds, 0.99% hits;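 active means inhibition above the mean over all tested compounds plus 3 SD, cut at about 30% in these data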;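 further: inhibitors block probe labeling of enzyme so polarization drops; 0% = enzyme with DMSO and 100% = wells lacking PAFAH2 protein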
PAFAH1B2 FP inh – inhibitors of human PAFAH1B2. recombinant PAFAH1B2, FP-rhodamine activity probe, fluorescence polarization. inhibition, % at 3.39 µM. 340,000 compounds, 1.2% hits;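 active means inhibition above the mean of all tested compounds plus 3 SD, cut at about 24% in these data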;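 further: 0% = enzyme with DMSO and 100% = wells lacking PAFAH1B2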
Target sequence (P68402 whole entry, looked up): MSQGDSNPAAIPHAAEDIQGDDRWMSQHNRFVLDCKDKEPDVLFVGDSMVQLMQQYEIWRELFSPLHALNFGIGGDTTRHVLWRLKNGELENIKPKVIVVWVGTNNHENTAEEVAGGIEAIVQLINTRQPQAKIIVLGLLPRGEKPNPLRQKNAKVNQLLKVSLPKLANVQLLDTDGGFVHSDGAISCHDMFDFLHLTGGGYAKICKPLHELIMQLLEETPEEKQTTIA
pPAFAH FP inh – inhibitors of human plasma PAF acetylhydrolase (pPAFAH); 330,000 compounds, 1.5% hits; recombinant pPAFAH, FP-rhodamine probe fluorescence polarization; inhibition, % at 3.39 µM; Q13093;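 active means inhibition above the mean inhibition across the screen plus 3 SD, cut at about 25% in these data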;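 further: inhibitors block binding of the rhodamine activity-based probe so polarization drops; 0% = enzyme with DMSO and 100% = wells lacking pPAFAH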
PAFAH1B3 FP inh – inhibitors of human PAFAH1B3; Q15102; recombinant PAFAH1B3, FP-rhodamine probe, fluorescence polarization; inhibition, % at 3.39 µM; 340,000 compounds, 0.28% hits; AID 492972;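 active means inhibition above the screen-wide average of all tested compounds plus 3 SD, cut at about 25% in these data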;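 further: 0% = enzyme with DMSO only and 100% = wells lacking PAFAH1B3 protein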
Target sequence (Q15102 whole entry, looked up): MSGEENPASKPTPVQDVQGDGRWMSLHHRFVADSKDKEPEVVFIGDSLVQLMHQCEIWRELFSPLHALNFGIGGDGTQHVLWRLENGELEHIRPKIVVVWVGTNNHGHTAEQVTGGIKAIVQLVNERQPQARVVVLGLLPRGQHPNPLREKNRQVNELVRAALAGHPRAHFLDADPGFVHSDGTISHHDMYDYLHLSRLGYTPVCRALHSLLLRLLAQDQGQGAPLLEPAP
ARFGAP1 inh – rat ARFGAP1 inhibition; Arfgap1-stimulated ARF1 GTP hydrolysis, GDP FP detection; inhibition, % at 16.5 µM; 360,000 compounds, 0.26% hits;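 active means inhibition above a per-plate limit, mean inhibition of low control wells plus 3 SD, cut at about 25% in these data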;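 further: 0% = DMSO wells with enzyme and 100% = wells lacking Arfgap1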
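system = rat Arfgap1 catalytic domain, aa 1-136 | technique = FP, GDP Alexa 633 tracer displaced from anti-GDP antibody, 620/688 nm | compound = one concentration, 16.5 µM, DMSO 1.26% | medium = HEPES-based buffer, pH 7.5 | timing = compound-enzyme preincubation 20 min, reaction 120 min, detection 60 min, 25 °C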
An asterisk follows results filed as active; · = no result given.

SMILES | ASAP1 GAP inh | PAFAH2 inh | PAFAH1B2 FP inh | pPAFAH FP inh | PAFAH1B3 FP inh | ARFGAP1 inh
CCC(NC(=O)Cc1c(C)c2cc3c(cc2oc1=O)OC(C)(C)CC3)C(=O)O (stereo unspecified) | 8.6 | 1.4 | 0.9 | -2.0 | 6.3 | 5.4
O=C(COc1cccnc1[N+](=O)[O-])Nc1c(Cl)cccc1Cl | -3.1 | -1.8 | 2.6 | 4.9 | -3.4 | 0.2
COC(=O)CNC(=O)CNC(=O)c1nn(-c2ccc(OC)c(OC)c2)c(=O)c2ccccc12 | 2.2 | 0.5 | -3.7 | -0.4 | 8.3 | 4.0
CC(=O)c1ccc(NC(=O)CN2CCN(S(=O)(=O)c3ccc4c(c3)OCCO4)CC2)cc1 | -3.4 | · | · | · | · | 1.4
O=Cc1ccc(C(=O)OCC(=O)Nc2ccc(F)cc2F)cc1 | 3.9 | 46.6* | 2.1 | 8.2 | 2.9 | -7.3
Cc1cc(SCC2=NNC(=O)C2)c(Cl)cc1Cl | 16.5 | -6.6 | 4.4 | 28.0* | 9.7 | 1.2
CCCCNc1c(-c2ccc(OC)c(SC3CCCCC3)c2)nc2cc(C)ccn12 | 9.8 | -0.1 | 4.3 | 21.2 | 6.4 | -0.8
Cc1[nH][nH]c(=O)c1C(c1ccc(-c2ccc(C(=O)O)cc2)o1)c1c(C)[nH][nH]c1=O | -4.8 | 0.7 | 4.6 | · | 16.8 | 28.5*
C[C@H]1CCC[C@]2(C)C[C@H]3OC(=O)C(CN4CCCCCC4)[C@H]3C=C12 (stereo partly specified) | -10.3 | 18.9 | 30.4* | 7.0 | 1.6 | 0.5
O=C(O)c1[nH]c2ccccc2c1C(c1ccccc1)c1c(C(=O)O)[nH]c2ccccc12 | -21.3 | 13.2 | 88.5* | 2.1 | 9.6 | -29.4
COC(=O)c1ccc(C)c(NC(=O)CCNC(=O)c2ccc([N+](=O)[O-])cc2)c1 | -3.1 | -4.8 | 3.0 | 29.4* | -2.8 | 2.9
C[C@@H]1CN([C@H](C)CO)C(=O)CCCn2nncc2CO[C@H]1CN(C)S(=O)(=O)c1ccc(Oc2ccccc2)cc1 | 0.0 | · | · | · | · | -0.3
Cn1ccc2c(N3CCCCCC3)cc3c(c21)C1CCC3C1 (stereo unspecified) | -6.9 | · | · | · | · | 3.4
C=CCOC(=O)C(=O)/C=C/c1csc2ccccc12 | -1.4 | 1.5 | 1.2 | 24.0 | -0.1 | -8.1
C=CC[C@]1(c2ccccc2)C(=O)N2C[C@H]3CON(C)[C@H]3C[C@H]2c2ccccc21 | 3.5 | · | · | · | · | 4.3
COc1cc(/C=N/N(c2ccccc2)c2ccccc2)ccc1O | 0.1 | -1.3 | 6.0 | 26.5* | 12.4 | -2.2
COC(=O)[C@]12CCCCC=C1N(CCC1=CCCCC1)C(=O)[C@H](CC(=O)NCc1ccccc1)C2 | -9.9 | · | · | · | · | 2.7
O=S(=O)(Nc1ccccc1Cl)c1ccc(NS(=O)(=O)c2cccs2)cc1 | -1.8 | 14.6 | 13.1 | 26.0* | 11.4 | 6.5
CCOC(=O)c1c(NC(=O)CSc2nnc(C)s2)sc2c1CCC(CC)C2 (stereo unspecified) | 15.6 | -10.6 | -1.3 | 26.1* | -17.5 | 4.0
O=c1c2ccccc2nc(N/N=C/c2c(O)ccc3ccccc23)n1O | 3.3 | 0.3 | 2.9 | 34.0* | 11.1 | 0.0
CC(C)=CCC/C(C)=C/CC/C(C)=C/CC/C(C)=C/CC1=C(C)C(=O)c2ccccc2C1=O | -1.7 | 2.4 | 3.0 | 5.0 | 0.5 | 2.2
Nc1nc(-c2ccc(F)cc2)cs1 | 1.8 | -11.3 | 54.9* | -2.3 | -1.7 | 0.4
O=C(O)C1(c2ccccc2)CCN(S(=O)(=O)c2ccccc2)CC1 | 6.5 | -2.2 | 16.1 | 4.5 | 5.8 | 2.1
COc1ccc2cc(C3CC=C(COC(C)=O)CN3S(=O)(=O)c3ccccc3[N+](=O)[O-])n(C(=O)OC(C)(C)C)c2c1 (stereo unspecified) | 1.2 | · | · | · | · | -6.3
CCN(CC)S(=O)(=O)c1cc(C(=O)OCC(=O)Nc2cccc(C)c2C)ccc1F | -2.2 | 24.2 | 0.0 | 23.4 | 10.0 | -5.8
CC1(OC(=O)C2CCCC2)C(=O)C=C2C=C(C3CC3)OC=C2C1=O (stereo unspecified) | · | · | · | 25.9* | · | ·
CCN(CC)c1ccc(C(=O)OCC(=O)NC(C)(C)C)cc1 | 3.0 | 81.1* | 6.7 | 34.0* | 3.7 | 4.3
